NPY-Y1 antag: blocks the human neuropeptide Y Y1 receptor; 200,000 tested, 1% active; HEK293-CNG Y1 cells, membrane potential fluorescence; NPY at EC95, then isoproterenol; AID 1040; inhibition, % at 3.6 µM; P25929;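 active = inhibition above the campaign mean inhibition of all tested compounds plus 3 SD, cut at about 20% in these data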;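 also: 0% = DMSO wells given NPY plus isoproterenol and 100% = isoproterenol alone without NPY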
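Material: HEK293 cells co-expressing NPY Y1 receptor and cyclic-nucleotide gated channel. Timing: compound incubation 1 h at room temperature, readout 45 min post-stimulation. Signal: fluorescence, membrane potential probe.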
NPY-Y1 PAM-ag: potentiates or activates human NPY-Y1 receptor | NPY-Y1 expressing cells, potentiator/agonist activation | AID 1304 | activation, % at 3.6 µM | 220,000 tested, 0.37% active; in the data active = activation above about 33%, passing the limit was not always enough;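 also: cells stimulated with NPY at EC10 then isoproterenol at EC100; 0% = low agonist plus stimulus and 100% = saturating agonist plus stimulus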
S1P4 agonist: activates the human S1P4 receptor. S1P4-expressing cell line, agonist reporter assay. 220,000 tested, 0.35% active. O95977. activation, % at 4.98 µM; in the data active = activation above about 11%;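 also: 0% = DMSO vehicle and 100% = reference agonist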
Target sequence (O95977 whole entry, looked up): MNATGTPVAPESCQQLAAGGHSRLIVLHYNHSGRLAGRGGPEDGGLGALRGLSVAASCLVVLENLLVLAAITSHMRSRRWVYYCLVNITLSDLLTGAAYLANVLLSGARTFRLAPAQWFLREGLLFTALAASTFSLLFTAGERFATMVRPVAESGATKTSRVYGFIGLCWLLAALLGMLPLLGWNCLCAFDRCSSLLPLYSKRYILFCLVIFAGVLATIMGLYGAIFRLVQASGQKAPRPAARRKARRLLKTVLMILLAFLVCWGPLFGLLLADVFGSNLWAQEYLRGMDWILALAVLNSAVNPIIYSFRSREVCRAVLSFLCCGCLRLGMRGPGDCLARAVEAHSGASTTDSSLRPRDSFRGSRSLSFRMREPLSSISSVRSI
NPY2 pot ag: potentiates or activates human NPY-Y2 receptor | P49146 | cells expressing NPY-Y2, potentiator/agonist read-out | activation, % at 3.6 µM | 220,000 tested, 0.45% active | AID 1359; in the data active = activation above about 27%;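 also: cells stimulated with NPY near EC25 plus isoproterenol at EC100; 0% = vehicle plus submaximal agonist and 100% = vehicle plus saturating agonist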
S1P4 antagonist: antagonists of human S1P4 receptor; inhibition, % at 4.98 µM; 220,000 tested, 0.26% active; S1P4-expressing cells, antagonist mode, reporter read-out; AID 1510; in the data active = inhibition above about 29%;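 also: 0% = wells stimulated with agonist and 100% = vehicle wells without agonist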
NPY Y2 blocker: blocks the human neuropeptide Y Y2 receptor; P49146; NPY-Y2 expressing cells, antagonist mode; inhibition, % at 2.7 µM; 140,000 tested, 0.99% active; AID 793; in the data active = inhibition above about 17%;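 also: 0% = vehicle with agonist challenge and 100% = reference antagonist with challenge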
Starred values were filed as active, the others as inactive; . = no result given. Most compounds without a hit are left out; they make up all but 2.4% or so of the library.

SMILES	NPY-Y1 antag	NPY-Y1 PAM-ag	S1P4 agonist	NPY2 pot ag	S1P4 antagonist	NPY Y2 blocker
CN(C(=O)c1ccc2c(c1)SC1=NS(=O)(=O)CCN12)C(c1ccccc1)c1ccccc1	37*	-21	1	-20	-26	22*
O=C(CN1c2ccccc2Sc2ccccc21)NNC(=O)Nc1ccc(Cl)c(Cl)c1	.	-17	-1	6	-4	.
Cc1cc(C)c(OCCN(C)Cc2ccccc2)c(Br)c1	3	-4	-1	-2	-4	.
Cn1nc(C(F)(F)F)c(-c2ccc(Br)cc2)c1NC(=O)Nc1ccc(F)cc1F	.	108*	-1	99*	-4	.
Cc1ccc(NC(=O)COc2ccccc2CNC(C)(C)CC(C)(C)C)cc1	30*	-18	-2	-36	10	25*
Cc1ccc(C)c(OCC(O)CN2C(C)CCCC2C)c1 (configuration not stated)	11	-35	0	-15	6	9
CS(=O)(=O)NCc1csc(-c2ccccc2)n1	0	1	-1	-16	-12	-2
Cc1ccc(S(=O)(=O)CCSc2nc(C)cc(C)c2C#N)cc1	1	-24	1	-8	5	2
Cc1cc(C(=O)CCl)c(C)n1CCc1ccc(F)cc1	-1	4	-3	0	19	.
O=C(COc1ccc2ccccc2c1)Nc1ccc2c3c(cccc13)CC2	10	-3	-1	5	-20	21*
O=C(NCc1ccc(F)cc1)c1cc2sccc2n1Cc1ccc(F)cc1	3	0	1	-2	-9	1
N=c1c2c(-c3ccccc3)c(-c3ccccc3)n(Cc3ccco3)c2ncn1CCO	38*	-79	0	-23	-16	63*
CCOCCCNc1nc2c([nH]1)c(=O)n(C)c(=O)n2C	3	-4	0	8	-15	2
O=C(O)COc1ccc2c(-c3ccccc3)cc(=O)oc2c1	20*	-23	0	-41	2	7
CC(C)Cn1c(N)c(C(=O)COC(=O)CCc2nc3ccccc3s2)c(=O)n(C)c1=O	20*	1	-1	26	-29	.
CCn1c(NC(=O)c2ccco2)c(-c2ccccc2Cl)c(=O)c2ccccc21	7	-10	0	-2	-19	0
COc1ccc(OC)c2sc(N(CCN(C)C)C(=O)c3cc(Cl)sc3Cl)nc12	-9	90*	0	79*	-6	.
O=C(NCCCn1ccnc1)c1cc([N+](=O)[O-])cc([N+](=O)[O-])c1	1	61*	-1	78*	-15	1
O=C(NCC1CCCO1)C1c2ccccc2Oc2ccccc21 (configuration not stated)	0	5	0	2	-9	.
Cc1ccccc1NC(=O)c1ccc2snnc2c1	2	19	1	5	-15	.
COc1ccc([N+](=O)[O-])cc1NC(=O)CCCOc1ccccc1	3	-4	0	12	-8	13
O=C(OCCCc1ccncc1)c1ccc(S(=O)(=O)N2CCOCC2)cc1	-1	16	-1	3	5	2
O=C(N/N=C/c1ccc(Cl)cc1)c1sccc1OCc1ccc(F)cc1	109*	-227	1	-153	-14	113*
N#Cc1c(NC(=O)CSc2nnc(-c3ccco3)n2-c2ccccc2)sc2c1CCC2	-4	111*	3	43*	0	1
O=C(CCC1CCCCC1)Nc1c2c(nn1-c1ccc(F)cc1)CS(=O)(=O)C2	57*	-42	-1	-10	0	30*
SMILES	NPY-Y1 antag	NPY-Y1 PAM-ag	S1P4 agonist	NPY2 pot ag	S1P4 antagonist	NPY Y2 blocker
COc1ccc(N(CC(=O)NCc2ccc(C)cc2)S(=O)(=O)c2c(C)nn(C)c2C)cc1	0	-13	2	4	21	0
COc1cccc2sc(Nc3nc(-c4cc5ccccc5oc4=O)cs3)nc12	2	-14	0	-8	-19	3
O=C(c1cnccn1)N(Cc1ccco1)C1(C(=O)NC2CCCC2)CCCCC1	42*	4	-1	-3	9	33*
CCOC(=O)c1c(-c2ccccc2)oc2ccc(O)c(CN3CCCC3)c12	39*	-43	-2	-44	6	23*
COc1ccc(Br)cc1CSC(=N)N	11	5	0	8	1	.
CC(C)C(C(=O)NCc1ccco1)N(C(=O)CNS(=O)(=O)c1ccc(Cl)cc1)C1CCCC1 (configuration not stated)	0	8	11*	11	8	0
CCOc1cccc(C(=O)Nc2ccccc2N2CCN(C(=O)C(C)C)CC2)c1	21*	-9	1	-10	-8	21*
COC(=O)c1ccc(NC(=S)NC(=O)c2cc(-c3ccccc3)nc3ccccc23)cc1	41*	-120	0	4	-14	23*
COc1ccc(C(C(=O)NC2CCCCC2)N(C(=O)CCl)c2ccc(C)cc2)cc1 (configuration not stated)	6	8	1	-9	-5	2
CCc1ccc2c(COn3nnc4ccc(S(=O)(=O)N(C)C)cc43)cc(=O)oc2c1	-6	-23	1	2	-6	5
COc1cc(Cl)cc(/C=N/NC(N)=O)c1O	1	-16	2	-5	-20	.
COc1cccc2sc(Nc3nc(-c4ccncc4)cs3)nc12	-14	40*	2	35*	5	.
O=C1C2C3c4ccccc4C(c4ccccc43)C2c2nc3ccccc3n21 (configuration not stated)	24*	-18	1	-11	6	11
c1ccc(N/N=C2\CCCc3ccccc32)nc1	0	-3	-1	-14	-84	.
Cc1cnc(C(=O)Nc2cccc3ncccc23)cn1	0	9	0	6	-24	2
O=C(O)c1ccccc1C(=O)Nc1ccc(Br)c(C(F)(F)F)c1	.	-4	0	-2	-4	.
Fc1ccc(N/N=C2/CC(c3ccccc3)Oc3ccccc32)c(F)c1 (configuration not stated)	2	-10	1	-2	-14	3
COC(=O)CNC(c1ccccc1)c1cc(C)ccc1NC(=O)CNC(=O)OCc1ccccc1 (configuration not stated)	29*	-34	1	-22	-4	38*
COc1cc2c(cc1OC)C(c1cccc([N+](=O)[O-])c1)N(C(=O)c1ccc(F)cc1)CC2 (configuration not stated)	32*	-27	0	-2	17	33*
COc1ccccc1N1CCN(c2nc(C)nc3c2oc2ccccc23)CC1	32*	-31	4	-21	4	20*
